# Experimental data of several laboratories.
# Each line is one published result; the experiments were not run side by side.
# Cell line: A549
# Observed: cell growth or viability
SMILES,method,tested at,time,endpoint,value
COCCC(=O)Nc1ccccc1/N=c1\cc(-c2ccc3nc(N)oc3c2)oc2ccccc12,CCK-8,1 µM,,inhibition,-0.65%
CCCCCCCCCCCCCCCCCCOc1ccccc1CC(=O)OCCC[N+](C)(C)C,SRB,10 µM,,inhibition,45.8%
C[C@H](N)C(=O)Nc1ccccc1/N=c1\cc(-c2ccc3c(c2)OCCO3)oc2c([N+](=O)[O-])cccc12,CCK-8,1 µM,,inhibition,0.38%
COc1ccc(NC(=O)Nc2cccc(-c3cn(Cc4ccc(Cl)cc4)nn3)c2)cc1,CCK-8,20 µM,72 h,viability,147%
O=C(Nc1cccc(-c2cn(Cc3ccc(Cl)cc3)nn2)c1)Nc1ccccc1Br,CCK-8,50 µM,72 h,viability,149%
COc1ccc(NC(=O)Nc2cccc(-c3cn(Cc4ccc(Br)cc4)nn3)c2)cc1,CCK-8,50 µM,72 h,viability,271%
C[C@H](N)C(=O)Nc1ccccc1/N=c1\cc(-c2ccc3c(c2)OCO3)oc2ccccc12,CCK-8,1 µM,,inhibition,-2.13%
O=C(Nc1ccc(Cl)cc1)Nc1ccc(-c2cn(Cc3ccc(Br)cc3)nn2)cc1,CCK-8,50 µM,72 h,viability,78.8%
COc1ccc(NC(=O)Nc2ccc(-c3cn(Cc4ccc(Cl)cc4)nn3)cc2)cc1,CCK-8,20 µM,72 h,viability,102%
NCC(=O)Nc1ccccc1/N=c1\cc(-c2ccc3c(c2)OCO3)oc2c([N+](=O)[O-])cccc12,CCK-8,1 µM,,inhibition,-2.29%
O=C(NCc1cn(Cc2ccc(Cl)cc2)nn1)Nc1ccccc1Br,CCK-8,50 µM,72 h,viability,86.1%
COc1ccc2/c(=N/c3ccccc3NC(=O)[C@@H](N)C(C)(C)C)cc(-c3ccc4c(c3)OCCO4)oc2c1,CCK-8,1 µM,,inhibition,6.77%
O=C(Nc1cccc(-c2cn(Cc3ccc(Br)cc3)nn2)c1)Nc1ccccc1Br,CCK-8,50 µM,72 h,viability,70.9%
CCNc1nc2ccc(-c3c/c(=N\c4ccccc4NC(=O)CCN)c4ccccc4o3)cc2o1,CCK-8,1 µM,,inhibition,14.1%
Cc1ccccc1Cn1cc(-c2cccc(NC(=O)Nc3ccc(F)cc3)c2)nn1,CCK-8,50 µM,72 h,viability,175%
CCCCCCCCCCCCCCCCCCOc1cccc(CC(=O)OCC[N+]2(C)CCCC2)c1,SRB,10 µM,,inhibition,13.9%
COc1ccc(NC(=O)Nc2cccc(-c3cn(Cc4ccc(C)cc4)nn3)c2)cc1,CCK-8,20 µM,72 h,viability,146%
O=C(Nc1ccc(-c2cn(Cc3ccc(Cl)cc3)nn2)cc1)Nc1ccccc1Br,CCK-8,50 µM,72 h,viability,107%
